In brackets after ≈: the same amount, converted by molar mass.
Legend:
1A9 [1] = test: Inhibition concentration against human ovarian 1A9 tumor cells; format: functional, cell-based
[2] = target: Tubulin beta-4B chain (Homo sapiens) (UniProt P68371); test: (§1) Tubulin polymerization at a concentration of 100 uM incubated for 90 minutes; format: functional
How it was run: (§2)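 Tubulin polymerization was read as percent polymerization, with test drug at 100 µM and a 90 min incubation.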

[3] = target: Tubulin beta-4B chain (Homo sapiens) (UniProt P68371); test: as §1; how it was run: as §2
KB 3-1 [4] = test: Cytotoxicity against KB3-1 human epidermoid cancer cells; format: functional, cell-based
KB 3-1 [5] = test: Cytotoxicity against KB-31 human epidermoid cancer cells; format: functional, cell-based
[6] = target: T1, Mycothiol S-conjugate amidase (Mycobacterium tuberculosis, UniProt P9WJN1); test: Inhibition of Mycobacterium tuberculosis detoxification enzyme mycothiol-S-conjugate amidase (MCA)
T1 sequence (P9WJN1 whole entry): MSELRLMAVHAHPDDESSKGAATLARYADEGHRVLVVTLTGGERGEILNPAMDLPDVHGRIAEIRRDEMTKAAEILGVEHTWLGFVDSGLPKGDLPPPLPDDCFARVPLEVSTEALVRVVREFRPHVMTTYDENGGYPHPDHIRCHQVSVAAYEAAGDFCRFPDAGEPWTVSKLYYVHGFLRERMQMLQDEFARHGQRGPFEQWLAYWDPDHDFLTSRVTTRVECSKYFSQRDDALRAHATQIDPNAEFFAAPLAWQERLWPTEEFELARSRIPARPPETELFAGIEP

Bacteria = test: Minimum inhibitory concentration against bacterial strains; format: functional
Staphylococcus aureus [7] = test: Minimum inhibitory concentration against methicillin resistant Staphylococcus aureus (MRSA); format: functional
[8] = target: Polyunsaturated fatty acid 5-lipoxygenase (Homo sapiens) (UniProt P09917); test: Inhibitory concentration against 5-lipoxygenase
MOLT-4 [9] = test: Inhibitory concentration against MOLT-4 human T-cells; format: functional, cell-based
MOLT-4 [10] = test: Inhibitory concentration against MOLT-4 human T-cells; 10e-12; format: functional, cell-based
1A9 [11] = test: Cytotoxicity against 1A9 human ovarian carcinoma cells; format: functional, cell-based
Staphylococcus aureus [12] = test: Minimum inhibitory concentration against methicillin resistant Staphylococcus aureus (MRSA); range is 3-12 ug/mL; format: functional
[13] = In vitro cytotoxicity against leukemia P-388 tumor cells; format: functional, cell-based; details: Mus musculus, P388
[14] = Antiproliferation activity against cancer cell lines by mixed-lymphocyte-reaction proliferation assay; format: functional, cell-based; details: Homo sapiens
Felis catus = species on record: Felis catus; test: Inhibition of LTC4 and LTD4 production in cat lung at 5 mM; format: functional
[15] = Staphylococcus aureus, read-out: MIC

Tubulin beta-4B chain (Homo sapiens), sequence (P68371 whole entry): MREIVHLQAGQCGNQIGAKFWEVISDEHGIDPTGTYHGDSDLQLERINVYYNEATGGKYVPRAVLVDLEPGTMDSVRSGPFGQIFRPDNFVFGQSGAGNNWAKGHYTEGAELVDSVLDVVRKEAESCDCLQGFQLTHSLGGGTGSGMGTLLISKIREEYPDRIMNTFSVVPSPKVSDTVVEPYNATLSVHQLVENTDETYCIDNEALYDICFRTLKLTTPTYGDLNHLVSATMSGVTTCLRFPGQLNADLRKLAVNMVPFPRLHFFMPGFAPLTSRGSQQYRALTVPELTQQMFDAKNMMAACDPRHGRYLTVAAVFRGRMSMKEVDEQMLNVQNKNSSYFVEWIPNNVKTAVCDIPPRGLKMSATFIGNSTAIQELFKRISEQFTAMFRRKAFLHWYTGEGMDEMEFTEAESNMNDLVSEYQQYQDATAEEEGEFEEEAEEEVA
Polyunsaturated fatty acid 5-lipoxygenase (Homo sapiens), sequence (P09917 whole entry): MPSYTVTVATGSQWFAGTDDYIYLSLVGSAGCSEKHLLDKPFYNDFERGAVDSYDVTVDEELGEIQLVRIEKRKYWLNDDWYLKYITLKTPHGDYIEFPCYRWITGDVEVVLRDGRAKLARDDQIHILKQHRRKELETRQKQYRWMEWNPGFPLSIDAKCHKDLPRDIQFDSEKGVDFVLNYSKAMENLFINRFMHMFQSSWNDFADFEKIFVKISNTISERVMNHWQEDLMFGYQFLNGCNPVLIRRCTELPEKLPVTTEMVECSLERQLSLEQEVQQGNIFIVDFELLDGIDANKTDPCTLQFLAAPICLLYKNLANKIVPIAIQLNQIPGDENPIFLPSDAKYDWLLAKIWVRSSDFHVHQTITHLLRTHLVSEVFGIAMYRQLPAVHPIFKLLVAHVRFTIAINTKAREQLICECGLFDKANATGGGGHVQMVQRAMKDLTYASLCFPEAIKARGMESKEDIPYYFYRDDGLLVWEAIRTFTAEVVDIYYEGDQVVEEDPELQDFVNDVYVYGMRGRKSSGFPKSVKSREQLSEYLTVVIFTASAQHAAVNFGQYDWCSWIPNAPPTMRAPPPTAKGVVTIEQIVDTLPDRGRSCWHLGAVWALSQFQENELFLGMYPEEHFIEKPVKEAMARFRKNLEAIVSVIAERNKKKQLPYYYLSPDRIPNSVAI

## COC(=O)/C1=C/[C@@H]2[C@@H](C(C)C)CC=C(C)[C@@H]2C[C@H](OC(=O)/C=C/c2cn(C)cn2)[C@]2(C)C=C[C@@]1(O)O2 [SARCODICTYIN A]
1A9 [1]
  IC50: 0.34 µM
[2]
  TP: 67%
[3]
  TP: 67%

## CC(C)=CCc1c2c(c(O)c3c1O[C@]14C(=C[C@@H]5C[C@H]1C(C)(C)OC4(CC=C(C)C)C5=O)C3=O)C=CC(C)(C)O2
KB 3-1 [4]
  IC50: 8.41 µM
KB 3-1 [5]
  IC50: 8.41 µM

## Nc1ccc(SSCCNC(=O)/C(Cc2cccc(Br)c2)=N/O)cc1
[6]
  IC50: 185 µM
Bacteria
  MIC: 0.09 ug m/L

## CC(C)=CCc1c2c(c(O)c3c1O[C@]14C(=C[C@@H]5C[C@H]1C(C)(C)OC4(CC=C(C)C)C5=O)C3=O)C=CC(C)(CCC(C)C)O2 (some centres undefined)
KB 3-1 [4]
  IC50: 6.01 µM
KB 3-1 [5]
  IC50: 6.01 µM

## CC1(C)C=Cc2cc(-c3ccco3)cc(/C=C(/C#N)c3ccc(O)cc3)c2O1
Staphylococcus aureus [7]
  MIC: 2 µg/mL (≈ 5.41 µM)
Staphylococcus aureus [7]; [15]
  MIC: 2 µg/mL (≈ 5.41 µM)

## CCOC(=O)/C1=C/[C@@H]2[C@@H](C(C)C)CC=C(C)[C@@H]2C[C@H](OC(=O)/C=C/c2cn(C)cn2)[C@]2(C)C=C[C@@]1(OC)O2
1A9 [1]
  IC50: 0.002 µM
[2]
  TP: 46%
[3]
  TP: 46%

## CCCCC/C=C/C\C=C/C=C/C=C/[C@@H]1C[C@H]1CCCC(=O)OC
[8]
  ID50: 6 µM

## CCNC1COC(OC2C(O[C@H]3C#C/C=C\C#C[C@@](C)(O)C(=C/CSC(C)=O)/C3=C(\NC(=O)OC)C(C)=O)OC(C)C(NOC3CC(O)C(SC(=O)c4c(C)c(I)c(OC5OC(C)C(O)C(OC)C5O)c(OC)c4OC)C(C)O3)C2O)CC1OC (some centres undefined)
MOLT-4 [9]
  IC50: < 0.01 nM
MOLT-4 [10]
  IC50: < 1 pM

## CC/C=C\C=C/C(=O)N/C=C/C[C@H]1C[C@H]2C[C@H](OC(C)=O)C[C@H](Cc3cccc(O)c3C(=O)O1)O2
1A9 [11]
  IC50: 0.0032 µM

## O=C(NCCSSc1ccc(F)cc1)/C(Cc1cc(F)cc(F)c1)=N/O
[6]
  IC50: 2720 µM
Bacteria
  MIC: 0.46 ug m/L

## CC1(C)C=Cc2cccc(/C=C(/C#N)c3ccc(O)cc3)c2O1
Staphylococcus aureus [12]
  MIC: 12 µg/mL (≈ 39.6 µM)
Staphylococcus aureus [12]; [15]
  MIC: 12 µg/mL (≈ 39.6 µM)

## Nc1ccc(SSCCNC(=O)/C(Cc2ccc(O)c(Cl)c2)=N/O)cc1
[6]
  IC50: 35 µM
Bacteria
  MIC: 1.23 ug m/L

## CCOC(=O)c1c(OCC)cc(C)cc1[C@H]1[C@@H](C(C)C)CC[C@@]1(C)C(=O)OCC
[13]
  IC50: 54.2 µM

## CCCCCCCCCC[C@H]1CC1CCCC/C=C\CC[C@@H](O)C(=O)N[C@@H](CO[C@@H]1OC(CO)[C@@H](O)[C@H](O)[C@@H]1OCC=C(C)C)[C@H](O)CCC/C=C\CCCC[C@@H]1C[C@@H]1CCCCCCCCCC (single isomer, unassigned)
[14]
  IC50: > 50 µM

## CCCCCCCCCC[C@H]1C[C@H]1CCCC/C=C\CC[C@@H](O)C(=O)N[C@@H](CO[C@@H]1O[C@@H](CO)[C@@H](O)[C@H](O)[C@@H]1OCC=C(C)C)[C@H](O)CCCCCCC[C@@H]1C[C@@H]1CCCCCCCCCC
[14]
  IC50: > 50 µM

## Cc1cc(O)c2c(c1)[C@H]1[C@@H](C(C)C)CC[C@@]1(C)C(=O)C2=O
[13]
  IC50: 13.9 µM

## O=C(/C=C/c1ccccc1)N/C=C/C[C@H]1C[C@H]2C[C@H](O)C[C@H](Cc3cccc(O)c3C(=O)O1)O2
1A9 [11]
  IC50: 0.05 µM

## CCOC(=O)/C1=C/[C@@H]2[C@@H](C(C)C)CC=C(C)[C@@H]2C[C@H](OC(=O)/C=C/c2cn(C)cn2)[C@]2(C)C=C[C@@]1(O)O2 [SARCODICTYIN B]
1A9 [1]
  IC50: 0.002 µM
[2]
  TP: 71%
[3]
  TP: 71%

## CCCOC(=O)/C1=C/[C@@H]2[C@@H](C(C)C)CC=C(C)[C@@H]2C[C@H](OC(=O)/C=C/c2cn(C)cn2)[C@]2(C)C=C[C@@]1(OC)O2
1A9 [1]
  IC50: 0.003 µM
[2]
  TP: 69%
[3]
  TP: 69%

## CCCCC/C=C\C/C=C\C1(/C=C\C2(/C=C\CCCC(=O)O)CC2)CC1
Felis catus
  Inhibition: 5%

## CNC(=O)/C1=C/[C@@H]2[C@@H](C(C)C)CC=C(C)[C@@H]2C[C@H](OC(=O)/C=C/c2cn(C)cn2)[C@]2(C)C=C[C@@]1(OC)O2
1A9 [1]
  IC50: 0.045 µM
[2]
  TP: 52%
[3]
  TP: 52%

— ChEMBL document CHEMBL1143652, “Joys of molecules. 2. Endeavors in chemical biology and medicinal chemistry” (J Med Chem, 2005)
